Here are results for 32 compounds from ChEMBL document CHEMBL1127568, “A new series of PDGF receptor tyrosine kinase inhibitors: 3-substituted quinoline derivatives” (J Med Chem, 1994).

Test [1] concerns the target T1, Platelet-derived growth factor receptor (Homo sapiens, UniProt P09619+P16234). Put plainly: Inhibition of isolated human PDGF receptor phosphorylation. The class given is protein-complex assay.
Test [2] deals with Epidermal growth factor receptor (Homo sapiens, UniProt P00533). Put plainly: Concentration required to inhibit phosphorylation of isolated human epidermal growth factor tyrosine kinase receptor by 50%.
Sequence of Epidermal growth factor receptor (P00533 whole entry): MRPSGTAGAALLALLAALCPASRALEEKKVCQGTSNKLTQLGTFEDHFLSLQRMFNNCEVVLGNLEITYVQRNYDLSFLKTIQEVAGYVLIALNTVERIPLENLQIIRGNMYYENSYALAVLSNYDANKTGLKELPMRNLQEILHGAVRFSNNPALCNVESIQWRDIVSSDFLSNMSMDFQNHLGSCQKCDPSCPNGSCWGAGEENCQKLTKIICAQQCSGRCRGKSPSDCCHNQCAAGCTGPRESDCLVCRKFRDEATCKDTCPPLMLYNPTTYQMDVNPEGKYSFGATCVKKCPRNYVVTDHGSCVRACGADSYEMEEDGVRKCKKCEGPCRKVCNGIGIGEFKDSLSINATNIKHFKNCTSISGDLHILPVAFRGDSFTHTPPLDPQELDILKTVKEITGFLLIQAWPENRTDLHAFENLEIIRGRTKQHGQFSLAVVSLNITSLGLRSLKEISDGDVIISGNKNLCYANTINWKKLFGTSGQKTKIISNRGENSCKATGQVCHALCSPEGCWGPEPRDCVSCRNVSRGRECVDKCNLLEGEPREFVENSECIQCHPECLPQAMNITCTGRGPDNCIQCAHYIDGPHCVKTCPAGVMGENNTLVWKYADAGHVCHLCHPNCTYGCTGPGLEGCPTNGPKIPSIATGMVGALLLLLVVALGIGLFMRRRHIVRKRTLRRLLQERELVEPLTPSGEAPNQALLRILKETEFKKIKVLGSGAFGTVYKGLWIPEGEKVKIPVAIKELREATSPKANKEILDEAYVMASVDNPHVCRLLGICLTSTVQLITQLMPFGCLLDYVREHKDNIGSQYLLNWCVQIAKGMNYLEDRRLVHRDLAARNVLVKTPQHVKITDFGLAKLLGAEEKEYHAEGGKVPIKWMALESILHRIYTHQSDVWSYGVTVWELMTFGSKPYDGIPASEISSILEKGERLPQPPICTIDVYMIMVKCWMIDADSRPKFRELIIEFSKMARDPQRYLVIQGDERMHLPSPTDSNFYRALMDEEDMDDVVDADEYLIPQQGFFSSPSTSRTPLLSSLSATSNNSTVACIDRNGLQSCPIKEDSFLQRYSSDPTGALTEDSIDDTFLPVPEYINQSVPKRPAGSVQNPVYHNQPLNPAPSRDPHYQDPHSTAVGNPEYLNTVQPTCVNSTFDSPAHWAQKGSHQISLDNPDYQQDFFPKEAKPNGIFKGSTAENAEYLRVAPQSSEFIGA
The target in test [3] is T1, Platelet-derived growth factor receptor. Put plainly: Inhibition of human PDGF receptor phosphorylation; 0.008-0.07. The class given is protein-complex assay.
Test [4] has the same target. Put plainly: Inhibition of human PDGF receptor phosphorylation; 0.02-0.04. The format is protein-complex assay. In a few lines:
(§1)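 PDGF receptor from NIH 3T3 cell lysates (cells made quiescent 24 h in 0.5% calf serum), stimulated with 10 ng/mL PDGF for 30 min at 4 °C and immunoprecipitated on Protein A beads. Each compound ran in at least two dose-response assays.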

For test [5] the target is unchanged. Put plainly: Inhibition of human PDGF receptor phosphorylation; 0.01-0.02. The class given is protein-complex assay.
For test [6], the target named is cAMP-dependent protein kinase (PKA) (Homo sapiens, UniProt P22694+P17612+P22612). Kind of test: Test for the inhibition of protein kinase A. The format is protein assay.
Test [7] deals with T1, Platelet-derived growth factor receptor. Put plainly: Inhibition of human PDGF receptor phosphorylation; 20-30. The format is protein-complex assay.
The target is the same in test [8]. Put plainly: Inhibition of human PDGF receptor phosphorylation; 1-2. The format is protein-complex assay. In a few lines: as §1
The target is the same in test [9]. Kind of test: Inhibition of human PDGF receptor phosphorylation; 0.1-0.5. The format is protein-complex assay. In a few lines: as §1
The target is the same in test [10]. Kind of test: Inhibition of human PDGF receptor phosphorylation; 0.3-0.5. The format is protein-complex assay. An outline of the steps:
as §1

Test [11] has the same target. Put plainly: Inhibition of human PDGF receptor phosphorylation; 0.2-0.8. The class given is protein-complex assay. In a few lines: (§2)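 Receptor from quiescent NIH 3T3 cell lysates (24 h in 0.5% calf serum before lysis), stimulated with 10 ng/mL PDGF for 30 min at 4 °C, then immunoprecipitated with anti-PDGF receptor antibody on Protein A beads. Compound pre-incubated 10 min at 4 °C in 50 mM Tris, 10 mM MnCl2, pH 7.5. At least two dose-response assays per compound.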

Test [12] has the same target. Put plainly: Inhibition of human PDGF receptor phosphorylation; 0.7-5. The class given is protein-complex assay. An outline of the steps: as §1
Test [13] has the same target. Kind of test: Inhibition of human PDGF receptor phosphorylation; 0.2-0.4. The class given is protein-complex assay. In a few lines: as §1
For test [14] the target is unchanged. Put plainly: Inhibition of human PDGF receptor phosphorylation; 0.1-0.4. The class given is protein-complex assay. In a few lines:
as §1

For test [15] the target is unchanged. Kind of test: Inhibition of human PDGF receptor phosphorylation; 0.04-0.07. The class given is protein-complex assay. An outline of the steps: as §2
The target is the same in test [16]. Kind of test: Inhibition of human PDGF receptor phosphorylation; 0.015-0.03. The class given is protein-complex assay. In a few lines: as §1
Test [17] has the same target. Kind of test: Inhibition of human PDGF receptor phosphorylation; 0.5-3. The class given is protein-complex assay.
Test [18] shares this target. Put plainly: Inhibition of human PDGF receptor phosphorylation; 0.02-0.05. The class given is protein-complex assay. An outline of the steps: as §1
For test [19] the target is unchanged. Put plainly: Inhibition of human PDGF receptor phosphorylation; 0.1-0.2. The class given is protein-complex assay. In a few lines:
as §1

For test [20] the target is unchanged. Kind of test: Inhibition of human PDGF receptor phosphorylation; 0.15-0.5. The format is protein-complex assay. In a few lines:
as §1

For test [21] the target is unchanged. Put plainly: Inhibition of human PDGF receptor phosphorylation; 0.5-2. The format is protein-complex assay.
Test [22] shares this target. Put plainly: Inhibition of human PDGF receptor phosphorylation; 0.09-0.2. The class given is protein-complex assay. An outline of the steps: as §1
Test [23] shares this target. Put plainly: Inhibition of human PDGF receptor phosphorylation; 0.003-0.005. The class given is protein-complex assay.
The target is the same in test [24]. Kind of test: Inhibition of human PDGF receptor phosphorylation; 1-7. The class given is protein-complex assay.
The target is the same in test [25]. Put plainly: Inhibition of human PDGF receptor phosphorylation; 2-4. The class given is protein-complex assay.
For test [26] the target is unchanged. Put plainly: Inhibition of human PDGF receptor phosphorylation; 0.002-0.06. The class given is protein-complex assay. In a few lines:
as §1

For test [27] the target is unchanged. Put plainly: Inhibition of human PDGF receptor phosphorylation; 0.035-0.06. The class given is protein-complex assay. In a few lines: as §1
For test [28] the target is unchanged. Kind of test: Inhibition of human PDGF receptor phosphorylation; 0.2-0.6. The class given is protein-complex assay. In a few lines: as §1
For test [29] the target is unchanged. Kind of test: Inhibition of human PDGF receptor phosphorylation; 0.07-0.15. The format is protein-complex assay.
Test [30] shares this target. Put plainly: Inhibition of human PDGF receptor phosphorylation; 0.007-0.03. The format is protein-complex assay.
Test [31] has the same target. Kind of test: Inhibition of human PDGF receptor phosphorylation; 0.001-0.015. The format is protein-complex assay.
For test [32] the target is unchanged. Put plainly: Inhibition of human PDGF receptor phosphorylation; 0.001-0.005. The class given is protein-complex assay. In a few lines:
as §1

The term IC50 denotes the concentration that gives 50% inhibition. A lower IC50 goes with inhibition by little substance. Consider `COc1cc2cc(-c3ccc(-c4ccccc4)cc3)cnc2cc1OC`, for which the IC50 was > 50000 nM in test [1] and > 20000 nM in test [2].

For `COc1cc2cc(-c3ccc(N(C)C)cc3)cnc2cc1OC`, the figures for the IC50 in [1] and in [2] were 10000 nM and > 20000 nM, respectively.

Consider `COc1ccc(-c2cnc3cc(OC)c(OC)cc3c2)cn1`, for which the IC50 in test [3] was 70 nM; in test [2], > 20000 nM.

On to `COc1cc2cc(C3=CCCC3)cnc2cc1OC`, for which the IC50 in [2] was > 20000 nM; in test [4], 40 nM.

`COc1cc2cc(-c3ccsc3)cnc2cc1OC`: the IC50 in test [2] was > 20000 nM; in [5] it was 20 nM; in [6], > 200000 nM.

For the compound `COc1cc2cccnc2cc1OC`, the IC50 in test [2] is > 20000 nM; in [7], 30000 nM.

Consider `Clc1cc2cc(-c3ccsc3)cnc2cc1Cl`, for which the IC50 was > 20000 nM in test [2] and 2000 nM in test [8].

Take `COc1cc2cc(C3CCCC3)cnc2cc1OC`: the IC50 was 500 nM in test [9] and > 20000 nM in test [2].

As for `COc1cc2cc(CCC3CCCCC3)cnc2cc1OC`, the IC50 is > 20000 nM in [2] and 500 nM in test [10].

As for `COc1ccc(CCc2cnc3cc(OC)c(OC)cc3c2)cc1`, the IC50 in test [2] is > 20000 nM; in test [11], 800 nM.

With `COc1cc2cc(-c3ccc(C(=O)O)cc3)cnc2cc1OC`, in test [12], inhibition was half-maximal at 5000 nM (IC50). This lies in the single-digit micromolar range.

In the case of `COc1cc2cc(-c3cc(F)c(OC)c(F)c3)cnc2cc1OC`, the IC50 in test [2] is > 20000 nM; in test [13] it was 400 nM.

Turning to `COc1ccc(-c2cnc3cc(OC)c(OC)cc3c2)cc1C`, the IC50 in test [14] was 400 nM; in [2], > 20000 nM.

With `COc1cc2cc(OCc3ccccc3)cnc2cc1OC`, the IC50 in test [15] is 70 nM; in test [2], > 20000 nM.

As to `COc1cc2cc(-c3ccc(=O)[nH]c3)cnc2cc1OC`, the IC50 in [16] was 30 nM; in test [2], > 20000 nM.

Consider `COc1ccc(/C=C(\C#N)c2cccnc2)cc1OC`, for which the results for the concentration for half-maximal inhibition (IC50) in test [17] and in test [2] were 3000 nM and 700 nM, respectively.

Consider `COc1cc2cc(C#Cc3ccccc3)cnc2cc1OC`, for which the IC50 in test [18] was 50 nM; in test [2] it was > 20000 nM.

With `CCOC(=O)c1ccc(-c2cnc3cc(OC)c(OC)cc3c2)cc1`, half-maximal inhibition in [19] (IC50) was put at 200 nM.

`COc1cc2cc(-c3ccc(OC)c([N+](=O)[O-])c3)cnc2cc1OC`: the results for the IC50 in [20] and in test [2] were 500 nM and > 20000 nM, respectively.

For the compound `COc1cc2cc(-c3ccc(C)cc3)cnc2cc1OC`, the values for the half-maximal inhibitory concentration (IC50) in test [2] and in test [21] were > 20000 nM and 2000 nM, respectively.

`COc1cc2cc(-c3ccc(F)c(F)c3)cnc2cc1OC`: the IC50 was 200 nM in test [22] and > 20000 nM in [2].

For the compound `COc1ccc(-c2cnc3cc(OC)c(OC)cc3c2)cc1F`, the IC50 in test [2] is > 20000 nM; in [23], 5 nM.

`COc1cc2cc(-c3ccc(Cl)c(Cl)c3)cnc2cc1OC`: the values for the IC50 in [2] and in test [24] were > 20000 nM and 7000 nM, respectively.

For `COc1ccc(-c2cnc3cc(OC)c(OC)cc3c2)c(OC)c1`, the IC50 was > 50000 nM in [1] and > 20000 nM in [2].

The compound `Fc1cc2cc(-c3ccsc3)cnc2cc1F` yielded an IC50 in test [25] of 4000 nM. That is a single-digit micromolar value.

Regarding `COc1ccc2cc(-c3ccsc3)cnc2c1`, the concentration for half-maximal inhibition (IC50) is > 20000 nM in test [2] and 60 nM in test [26].

As to `COc1cc2cc(-c3ccc(F)cc3)cnc2cc1OC`, the IC50 in test [27] was 60 nM; in [2] it was > 20000 nM.

With `c1cc(-c2cnc3cc4c(cc3c2)OCO4)cs1`, the IC50 in [2] was > 20000 nM; in test [28], 600 nM.

`COc1cc2cc(-c3ccc([N+](=O)[O-])cc3)cnc2cc1OC`: the IC50 in test [2] was > 20000 nM; in test [29] it was 150 nM.

Consider `COc1cc2cc(-c3ccc(Cl)s3)cnc2cc1OC`, for which the figures for the IC50 in test [30] and in test [2] were 30 nM and > 20000 nM, respectively.

As for `COc1ccc(-c2cnc3cc(OC)c(OC)cc3c2)cc1`, the IC50 in [31] was 15 nM; in test [2], > 20000 nM; in [6], > 200000 nM.

Take `COc1cc2cc(/C=C/c3ccccc3)cnc2cc1OC`: the IC50 in test [32] was 5 nM; in test [2], > 20000 nM.
